We go through 17 compounds from ChEMBL document CHEMBL1629467, “Design and synthesis of novel tetrahydro-2H-Pyrano[3,2-c]pyridazin-3(6H)-one derivatives as potential anticancer agents” (Eur J Med Chem, 2010).

Structures are written as SMILES. A value given as a limit tells only on which side of the number the result lay.

One data set concerns HCT-116. The data set can be described thus: Growth inhibition of human HCT116 cells after 48 hrs by sulforhodamine B assay. In kind it is functional, cell-based. The note with it: HCT-116, 48 h. Put shortly:
(§1)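 Cells were grown in RPMI-1640 with 10% FBS, penicillin, streptomycin and amphotericin B at 37 °C in 5% CO2, then treated for 48 h in triplicate wells. They were fixed with cold 50% TCA for 1 h at 4 °C, stained with 0.4% SRB in 1% acetic acid for 10 min at RT, and dissolved in 10 mM Tris (pH 10.5) before reading A570. Percent inhibition was calculated against untreated cells after blank subtraction. IC50 is the concentration giving a 50% reduction in net protein increase, reported as mean ± SEM from ≥3 independent runs.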

Data set [1] deals with SK-N-SH. The data set can be described thus: Growth inhibition of human SK-N-SH cells after 48 hrs by sulforhodamine B assay. In kind it is functional, cell-based. The method in brief: as §1
The test system of data set [2] is SK-BR-3. The data set can be described thus: Growth inhibition of human SK-BR-3 cells after 48 hrs by sulforhodamine B assay. In kind it is functional, cell-based. The note with it: SK-BR-3, 48 h. The method in brief:
as §1

The next data set concerns DU-145. The data set can be described thus: Growth inhibition of human DU145 cells after 48 hrs by sulforhodamine B assay. It is filed as functional, cell-based. The note with it: DU-145, 48 h. Put shortly:
as §1

The test system of the next data set is A549. The data set can be described thus: Growth inhibition of human A549 cells after 48 hrs by sulforhodamine B assay. It is filed as functional, cell-based. Conditions: A549, 48 h. Put shortly:
as §1

Data set [3] concerns SK-BR-3. The data set can be described thus: Selectivity ratio of IC50 for human SK-BR-3 cells to IC50 for human A549 cells. It is filed as functional.
Data set [4] concerns SK-BR-3. The data set can be described thus: Selectivity ratio of IC50 for human SK-BR-3 cells to IC50 for human HCT116 cells. In kind it is functional.
Data set [5] has as its system SK-N-SH. The data set can be described thus: Selectivity ratio of IC50 for human SK-BR-3 cells to IC50 for human SK-N-SH cells. It is filed as functional.
Data set [6] relates to SK-BR-3. The data set can be described thus: Selectivity ratio of IC50 for human SK-BR-3 cells to IC50 for human DU145 cells. In kind it is functional.
The nature of data set [7]: Growth inhibition of human MCF10A cells after 48 hrs by sulforhodamine B assay. The note with it: MCF-10A. In kind it is cell-based. Put shortly:
as §1

For data set [8], the system named is SK-BR-3. The data set can be described thus: Selectivity for human SK-BR-3 cells over human MCF10A cells.
The nature of data set [9]: Cytotoxicity against human MCF10A cells at 0.1 uM after 72 hrs by MTT assay. It is filed as cell-based. Conditions: mcf-10a. Put shortly: (§2)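 Cells were plated in 96-well plates with medium and treated after 24 h with five test concentrations, each in triplicate, for 72 h. They were then washed with PBS, and fresh medium plus MTT (stock 3 mg/mL in PBS) was added for 4 h at 37 °C. Formazan was dissolved in DMSO for 30 min, absorbance was read, and the data were converted to % cell viability.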

The nature of data set [10]: Cytotoxicity against human MCF10A cells at 0.3 uM after 72 hrs by MTT assay. In kind it is cell-based. The note with it: mcf-10a. Put shortly: as §2
A short description of data set [11]: Cytotoxicity against human MCF10A cells at 1 uM after 72 hrs by MTT assay. In kind it is cell-based. Conditions: mcf-10a. The method in brief: as §2
Data set [12] in a line: Cytotoxicity against human MCF10A cells at 3 uM after 72 hrs by MTT assay. In kind it is cell-based. Conditions: mcf-10a. The method in brief:
as §2

Data set [13] in a line: Cytotoxicity against human MCF10A cells at 10 uM after 72 hrs by MTT assay. It is filed as cell-based. Conditions: mcf-10a. The method in brief:
as §2

For the compound `CO[C@@H]1CC=C2NN(c3cncnc3)C(=O)C[C@]2(c2ccccc2)O1`, the IC50 with HCT-116 was found to be 9.13 µM; in the data set on SK-N-SH [1], 8.2 µM; in the data set with SK-BR-3 [2], 5.3 µM; in the data set with DU-145 it was 7.33 µM; in the data set with A549 it was 5.2 µM.

As for `CO[C@@H]1CC=C2NN(c3ccc(C)cc3)C(=O)C[C@]2(C)O1`, the IC50 in the data set on HCT-116 was 28.7 µM; in the data set with SK-N-SH [1], 25.3 µM; in the data set on SK-BR-3 [2], 29.7 µM; in the data set on DU-145 it was 23.2 µM; in the data set on A549, 21.5 µM.

Turning to `COc1ccc(N2NC3=CC[C@@H](OC)O[C@@]3(c3ccccc3)CC2=O)cc1`, the IC50 in the data set on HCT-116 came to 11.3 µM; in the data set with SK-N-SH [1], 10.4 µM; in the data set with SK-BR-3 [2], 8.4 µM; in the data set with DU-145, 10.1 µM; with A549, 7.1 µM.

`COc1cc(OC)cc(N2NC3=CC[C@@H](OC)O[C@@]3(c3ccccc3)CC2=O)c1`: the IC50 in the data set on HCT-116 is 18.1 µM; in the data set with SK-N-SH [1], 19.5 µM; in the data set on SK-BR-3 [2], 1.2 µM; in the data set on DU-145 it was 18.3 µM; in the data set on A549, 17.2 µM.

As for `CO[C@@H]1CC=C2NN(c3cc(Cl)cc(Cl)c3)C(=O)C[C@]2(C)O1`, the IC50 worked out at 19.4 µM in the data set on HCT-116; 20.2 µM with SK-N-SH [1]; 18.8 µM in the data set on SK-BR-3 [2]; 21.3 µM in the data set with DU-145; 17.5 µM with A549.

Regarding `CO[C@@H]1CC=C2NN(c3cncnc3)C(=O)C[C@]2(C)O1`, the Selectivity ratio with SK-BR-3 [3] is 5. For the same compound, the IC50 with HCT-116 turned out to be 15.1 µM; with SK-N-SH [1], 16.6 µM; with SK-BR-3 [2] it was 3.4 µM; in the data set on DU-145, 17.1 µM; in the data set with A549 it was 4.1 µM.

On to `CO[C@@H]1CC=C2NN(c3ccc(Cl)cc3)C(=O)C[C@]2(C)O1`, for which the IC50 was determined as 35.7 µM with HCT-116; 31.7 µM in the data set with SK-N-SH [1]; 28.7 µM in the data set on SK-BR-3 [2]; 24.2 µM with DU-145; 25.5 µM with A549.

On to `CO[C@@H]1CC=C2NN(c3ccc(C)cc3)C(=O)C[C@]2(c2ccccc2)O1`, for which the IC50 turned out to be 10.5 µM with HCT-116; 11.1 µM with SK-N-SH [1]; 9.2 µM in the data set on SK-BR-3 [2]; 11.2 µM with DU-145; 8.11 µM in the data set with A549.

Turning to `CO[C@@H]1CC=C2NN(c3cc4ccccc4[nH]3)C(=O)C[C@]2(c2ccccc2)O1`, the Selectivity ratio in the data set with SK-BR-3 [3], in the data set with SK-BR-3 [4], in the data set with SK-N-SH [5] and in the data set with SK-BR-3 [6] was 20 throughout. Besides, the IC50 is 8.2 µM in the data set with HCT-116; 9.1 µM in the data set with SK-N-SH [1]; 0.53 µM in the data set on SK-BR-3 [2]; 7.9 µM with DU-145; 8.67 µM with A549; over 38 µM in data set [7].

With `CO[C@@H]1CC=C2NN(c3cc4ccccc4[nH]3)C(=O)C[C@]2(c2ccncc2)O1`, the Selectivity ratio with SK-BR-3 [3] is 30; with SK-BR-3 [4], 30; in the data set with SK-N-SH [5], 30; with SK-BR-3 [6], 30; with SK-BR-3 [8], 290. Further, the Ratio in the data set with SK-BR-3 [8] was found to be 290. Further, the Activity result in data set [9], in data set [10], in [11], in data set [12] and in data set [13] was “Non-toxic” throughout. Besides, the IC50 in the data set on HCT-116 is 4.35 µM; in the data set with SK-N-SH [1], 3.9 µM; with SK-BR-3 [2], 0.15 µM; in the data set with DU-145, 4.1 µM; with A549 it was 4.05 µM; in [7], over 55 µM.

As to `CO[C@@H]1CC=C2NN(c3ccc(C)cc3)C(=O)C[C@]2(c2ccncc2)O1`, the IC50 with HCT-116 came out at 7.4 µM; in the data set with SK-N-SH [1] it was 8.1 µM; with SK-BR-3 [2], 6.2 µM; with DU-145 it was 7.1 µM; in the data set with A549, 5.9 µM.

For `CO[C@@H]1CC=C2NN(c3cc(Cl)cc(Cl)c3)C(=O)C[C@]2(c2ccncc2)O1`, the IC50 in the data set on HCT-116 was 9.1 µM; in the data set on SK-N-SH [1], 8.3 µM; in the data set with SK-BR-3 [2], 5.5 µM; with DU-145 it was 7.6 µM; in the data set on A549, 7.5 µM.

`COc1cc(OC)cc(N2NC3=CC[C@@H](OC)O[C@@]3(C)CC2=O)c1`: in the data set with SK-BR-3 [3], the Selectivity ratio turned out to be 5. Further, the IC50 in the data set on HCT-116 is 24.3 µM; with SK-N-SH [1] it was 23.7 µM; in the data set on SK-BR-3 [2], 5.7 µM; in the data set on DU-145, 22.2 µM; in the data set with A549, 6.15 µM.

With `CO[C@@H]1CC=C2NN(c3cc(F)cc(Cl)c3)C(=O)C[C@]2(c2ccccc2)O1`, the IC50 was 16.2 µM with HCT-116; 17.4 µM with SK-N-SH [1]; 17.6 µM in the data set with SK-BR-3 [2]; 16.1 µM with DU-145; 14.1 µM in the data set on A549.

For the compound `CO[C@@H]1CC=C2NN(c3cc4ccccc4[nH]3)C(=O)C[C@]2(C)O1`, the Selectivity ratio with SK-BR-3 [3] came to 5. Further, the IC50 with HCT-116 stood at 18.3 µM; in the data set on SK-N-SH [1] it was 19.5 µM; with SK-BR-3 [2], 4.1 µM; in the data set on DU-145 it was 14.4 µM; in the data set with A549, 3.92 µM.

For `CO[C@@H]1CC=C2NN(c3cccnc3)C(=O)C[C@]2(C)O1`, the IC50 amounted to 17.1 µM with HCT-116; 19 µM in the data set on SK-N-SH [1]; 15.2 µM with SK-BR-3 [2]; 16.4 µM in the data set with DU-145; 14.3 µM in the data set with A549.

Regarding `COc1cc(OC)cc(N2NC3=CC[C@@H](OC)O[C@@]3(c3ccncc3)CC2=O)c1`, the Selectivity ratio in the data set with SK-BR-3 [3] amounted to 30; in the data set on SK-BR-3 [4], 30; in the data set with SK-N-SH [5], 30; with SK-BR-3 [6], 30; with SK-BR-3 [8], 290. Moreover, the Ratio in the data set with SK-BR-3 [8] came to 290. The Activity result in data set [9], in [10], in data set [11], in data set [12] and in [13] was “Non-toxic” throughout. The IC50 in the data set with HCT-116 is 6.5 µM; in the data set with SK-N-SH [1] it was 6.4 µM; in the data set on SK-BR-3 [2], 0.21 µM; in the data set on DU-145, 5.9 µM; in the data set on A549, 6.22 µM; in [7], over 51 µM.
